In test [1] the target is Voltage-dependent L-type calcium channel subunit alpha-1D (Rattus norvegicus, UniProt P27732). Briefly: Antagonist activity at rat CaV1.3alpha1D transfected in HEK293 cells by FLIPR assay. It is filed as cell-based. An outline of the steps: (§1)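 HEK293 cells stably expressing the L-type channel (rat CaV1.3 α1D with all alternative splice sites, or rabbit CaV1.2 α1C), each co-expressed with rat β3 and α2δ-1 subunits. Cells plated at 4 × 10⁴ cells/well and cultured in DMEM with 10% FBS for 4 days. Calcium influx read by Fluo-8 no-wash dye fluorescence on FLIPR Tetra. IC50 from triplicate percent-inhibition data fitted to a one-site sigmoidal model.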

Test [2] addresses Voltage-dependent L-type calcium channel subunit alpha-1C (Oryctolagus cuniculus, UniProt P15381). Put plainly: Antagonist activity at rabbit CaV1.2alpha1C transfected in HEK293 cells by FLIPR assay. Format: cell-based. An outline of the steps:
as §1

Sequence of Voltage-dependent L-type calcium channel subunit alpha-1D (P27732 whole entry, canonical isoform): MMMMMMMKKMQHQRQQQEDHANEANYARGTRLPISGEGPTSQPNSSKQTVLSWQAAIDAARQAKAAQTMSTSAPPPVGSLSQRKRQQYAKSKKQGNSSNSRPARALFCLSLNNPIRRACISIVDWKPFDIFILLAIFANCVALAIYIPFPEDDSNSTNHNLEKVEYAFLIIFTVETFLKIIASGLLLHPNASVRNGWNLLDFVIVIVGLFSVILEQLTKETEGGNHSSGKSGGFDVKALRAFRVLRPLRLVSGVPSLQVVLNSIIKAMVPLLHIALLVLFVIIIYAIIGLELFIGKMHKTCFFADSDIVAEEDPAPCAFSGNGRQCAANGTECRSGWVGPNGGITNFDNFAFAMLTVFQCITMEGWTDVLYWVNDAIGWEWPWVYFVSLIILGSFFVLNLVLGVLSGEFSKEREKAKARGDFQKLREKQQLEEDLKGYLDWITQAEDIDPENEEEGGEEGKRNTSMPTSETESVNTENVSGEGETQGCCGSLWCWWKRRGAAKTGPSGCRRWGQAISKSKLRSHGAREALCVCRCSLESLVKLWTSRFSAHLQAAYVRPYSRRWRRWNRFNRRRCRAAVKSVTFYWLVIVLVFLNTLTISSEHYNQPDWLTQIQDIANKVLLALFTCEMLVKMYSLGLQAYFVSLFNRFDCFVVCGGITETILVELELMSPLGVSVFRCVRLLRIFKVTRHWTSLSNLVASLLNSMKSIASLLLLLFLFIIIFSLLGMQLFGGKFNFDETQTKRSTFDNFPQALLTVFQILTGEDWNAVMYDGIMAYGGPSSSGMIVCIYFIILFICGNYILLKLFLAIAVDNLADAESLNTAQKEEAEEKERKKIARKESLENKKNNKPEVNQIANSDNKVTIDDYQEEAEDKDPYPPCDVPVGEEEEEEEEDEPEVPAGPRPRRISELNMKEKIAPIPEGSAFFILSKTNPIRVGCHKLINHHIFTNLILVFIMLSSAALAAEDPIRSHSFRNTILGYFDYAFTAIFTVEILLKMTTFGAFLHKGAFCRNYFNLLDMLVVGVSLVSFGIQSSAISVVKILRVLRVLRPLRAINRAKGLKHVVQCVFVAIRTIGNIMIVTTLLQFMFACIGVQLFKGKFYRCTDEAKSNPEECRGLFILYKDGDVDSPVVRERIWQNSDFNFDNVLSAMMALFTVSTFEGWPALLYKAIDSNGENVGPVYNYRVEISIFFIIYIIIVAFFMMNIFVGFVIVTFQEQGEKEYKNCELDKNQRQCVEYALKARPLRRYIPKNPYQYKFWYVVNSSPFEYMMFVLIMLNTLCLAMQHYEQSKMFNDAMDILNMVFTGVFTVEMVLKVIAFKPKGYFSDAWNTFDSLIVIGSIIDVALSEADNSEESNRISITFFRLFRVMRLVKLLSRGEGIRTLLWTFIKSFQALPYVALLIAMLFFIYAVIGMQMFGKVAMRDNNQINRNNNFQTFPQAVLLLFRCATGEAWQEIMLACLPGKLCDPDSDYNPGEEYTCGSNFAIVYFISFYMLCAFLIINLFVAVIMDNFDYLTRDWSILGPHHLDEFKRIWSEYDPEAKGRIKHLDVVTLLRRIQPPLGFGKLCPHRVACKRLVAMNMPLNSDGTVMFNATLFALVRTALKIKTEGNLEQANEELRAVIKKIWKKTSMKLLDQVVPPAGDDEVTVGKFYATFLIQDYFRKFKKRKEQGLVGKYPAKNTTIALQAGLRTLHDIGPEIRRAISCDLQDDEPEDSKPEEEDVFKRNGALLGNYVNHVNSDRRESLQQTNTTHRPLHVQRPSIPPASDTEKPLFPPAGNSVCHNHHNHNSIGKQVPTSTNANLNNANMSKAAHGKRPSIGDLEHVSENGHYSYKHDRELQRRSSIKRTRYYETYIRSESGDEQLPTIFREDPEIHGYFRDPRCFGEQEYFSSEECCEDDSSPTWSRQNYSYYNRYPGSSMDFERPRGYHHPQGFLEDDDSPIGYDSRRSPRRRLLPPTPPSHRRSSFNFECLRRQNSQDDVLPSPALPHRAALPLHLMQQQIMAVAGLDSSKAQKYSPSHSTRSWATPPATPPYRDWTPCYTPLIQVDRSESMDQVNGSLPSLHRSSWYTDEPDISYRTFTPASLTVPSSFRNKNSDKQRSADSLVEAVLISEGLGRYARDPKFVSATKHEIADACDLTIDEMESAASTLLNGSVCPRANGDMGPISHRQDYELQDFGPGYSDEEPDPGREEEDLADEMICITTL
Sequence of Voltage-dependent L-type calcium channel subunit alpha-1C (P15381 whole entry): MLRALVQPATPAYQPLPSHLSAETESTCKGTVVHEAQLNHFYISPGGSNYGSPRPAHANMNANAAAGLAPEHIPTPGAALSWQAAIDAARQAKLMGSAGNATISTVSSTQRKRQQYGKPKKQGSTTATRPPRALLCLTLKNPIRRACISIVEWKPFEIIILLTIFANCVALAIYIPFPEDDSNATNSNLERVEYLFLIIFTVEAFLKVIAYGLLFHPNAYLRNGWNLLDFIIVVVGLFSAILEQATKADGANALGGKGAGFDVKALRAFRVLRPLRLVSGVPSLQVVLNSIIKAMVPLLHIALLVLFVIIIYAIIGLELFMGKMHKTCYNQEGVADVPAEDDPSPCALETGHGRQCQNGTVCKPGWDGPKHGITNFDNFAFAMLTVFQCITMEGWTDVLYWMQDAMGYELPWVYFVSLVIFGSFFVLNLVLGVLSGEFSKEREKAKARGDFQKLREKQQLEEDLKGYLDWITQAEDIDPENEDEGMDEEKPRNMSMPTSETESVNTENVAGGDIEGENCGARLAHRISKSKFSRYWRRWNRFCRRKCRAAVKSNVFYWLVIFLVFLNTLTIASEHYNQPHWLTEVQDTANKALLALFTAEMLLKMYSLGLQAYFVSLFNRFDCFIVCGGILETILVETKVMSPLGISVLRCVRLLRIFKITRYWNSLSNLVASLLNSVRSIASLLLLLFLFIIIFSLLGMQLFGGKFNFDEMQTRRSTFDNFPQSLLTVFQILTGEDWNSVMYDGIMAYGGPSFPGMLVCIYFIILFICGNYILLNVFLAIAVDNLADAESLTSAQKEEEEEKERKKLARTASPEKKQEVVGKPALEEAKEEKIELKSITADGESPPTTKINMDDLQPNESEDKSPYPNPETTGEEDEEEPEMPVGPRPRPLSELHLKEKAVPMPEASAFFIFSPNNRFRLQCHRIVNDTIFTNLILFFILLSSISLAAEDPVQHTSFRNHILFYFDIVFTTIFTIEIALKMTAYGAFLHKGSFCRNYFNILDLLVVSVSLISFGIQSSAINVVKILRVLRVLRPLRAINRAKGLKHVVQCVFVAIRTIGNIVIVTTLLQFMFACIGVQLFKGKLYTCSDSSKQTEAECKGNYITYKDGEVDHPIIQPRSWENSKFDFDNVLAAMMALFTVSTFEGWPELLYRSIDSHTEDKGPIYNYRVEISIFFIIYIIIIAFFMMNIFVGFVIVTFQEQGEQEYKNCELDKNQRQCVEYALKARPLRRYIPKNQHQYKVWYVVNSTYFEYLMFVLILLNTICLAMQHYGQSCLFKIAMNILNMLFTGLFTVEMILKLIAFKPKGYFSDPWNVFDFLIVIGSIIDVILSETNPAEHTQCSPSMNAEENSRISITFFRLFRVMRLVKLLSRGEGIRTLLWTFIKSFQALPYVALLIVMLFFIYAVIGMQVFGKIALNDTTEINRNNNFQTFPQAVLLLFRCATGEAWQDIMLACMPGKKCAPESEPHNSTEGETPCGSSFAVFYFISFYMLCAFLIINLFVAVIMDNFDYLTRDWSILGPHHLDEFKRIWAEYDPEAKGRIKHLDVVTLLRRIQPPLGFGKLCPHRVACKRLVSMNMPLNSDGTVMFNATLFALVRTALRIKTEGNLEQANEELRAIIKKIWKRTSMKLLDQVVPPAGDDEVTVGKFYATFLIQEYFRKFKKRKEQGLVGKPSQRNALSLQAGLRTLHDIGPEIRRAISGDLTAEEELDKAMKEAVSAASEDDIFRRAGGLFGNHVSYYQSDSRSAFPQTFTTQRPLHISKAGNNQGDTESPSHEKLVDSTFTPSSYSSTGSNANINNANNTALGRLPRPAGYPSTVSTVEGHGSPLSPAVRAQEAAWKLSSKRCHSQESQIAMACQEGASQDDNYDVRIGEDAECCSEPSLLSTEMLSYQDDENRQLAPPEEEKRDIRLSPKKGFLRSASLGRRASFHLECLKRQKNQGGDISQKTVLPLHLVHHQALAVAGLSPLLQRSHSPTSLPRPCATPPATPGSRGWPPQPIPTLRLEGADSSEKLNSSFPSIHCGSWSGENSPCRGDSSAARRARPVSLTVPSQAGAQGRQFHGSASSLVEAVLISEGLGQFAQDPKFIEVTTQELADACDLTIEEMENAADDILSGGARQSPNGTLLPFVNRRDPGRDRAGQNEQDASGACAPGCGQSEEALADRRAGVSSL

The term IC50 denotes the point on the concentration scale where inhibition reaches its midpoint. Turning to `CC1(C)CCC[C@H]1N1C(=O)CC(=O)N(CCc2ccc(Cl)cc2)C1=O`, the half-inhibitory concentration (IC50) in test [1] came out at 4.7 µM; in test [2], 4.8 µM.
With `CC1CCC(N2C(=O)CC(=O)N(CCc3ccc(Cl)cc3)C2=O)CC1` (configuration not stated), the half-maximal inhibitory concentration (IC50) is 11 µM in test [1] and 30 µM in test [2].
The corresponding values for `O=C1CC(=O)N(C2CCCC2)C(=O)N1CCC(c1ccccc1)c1ccccc1` are 4.1 µM and 4.7 µM.
In the same order, the values of `O=C1CC(=O)N(C2Cc3ccccc3C2)C(=O)N1C1CCCC1` are 14.4 µM and 16.4 µM.
Regarding `CC(C)(CN1C(=O)CC(=O)N(C2CCCC2)C1=O)c1cccc(C(F)(F)F)c1`, the IC50 in test [1] worked out at 2.2 µM; in test [2], 4.2 µM.
The corresponding values for `C[C@H]1CCCC[C@H]1N1C(=O)CC(=O)N(CCc2ccc(Cl)cc2)C1=O` are 6.1 µM and 8.3 µM.
In the same order, the values of `O=C1CC(=O)N(C2CCCC2)C(=O)N1CCc1cc(Cl)cc(Cl)c1` are 1.4 µM and 3.3 µM.
For `O=C1CC(=O)N(C2CC3CCC2C3)C(=O)N1CCc1cc(C(F)(F)F)cc(C(F)(F)F)c1` (mixture of isomers), the figures for the IC50 in test [1] and in test [2] were 1.8 µM and 3.8 µM, respectively.
The corresponding values for `C[C@H]1[C@H](N2C(=O)CC(=O)N(CCc3cccc(Cl)c3)C2=O)C[C@@H]2C[C@H]1C2(C)C` are more than 100 µM and more than 100 µM.
The corresponding values for `C[C@H]1[C@H](N2C(=O)CC(=O)N(CCc3ccc(Cl)cc3)C2=O)C[C@@H]2C[C@H]1C2(C)C` are 18 µM and more than 100 µM.
In the same order, the values of `O=C1CC(=O)N(C2CCCC2)C(=O)N1c1cccc(C(F)(F)F)c1` are more than 100 µM and more than 100 µM.
Turning to `COC(=O)[C@H](Cc1ccccc1)N1C(=O)CC(=O)N(C2CCCC2)C1=O`, the IC50 in test [1] and in test [2] was more than 100 µM each time.
With `C[C@@H]1[C@@H](N2C(=O)CC(=O)N(CCc3cccc(Cl)c3)C2=O)C[C@H]2C[C@@H]1C2(C)C`, the IC50 in test [1] and in test [2] was more than 100 µM throughout.
As for `O=C1CC(=O)N([C@@H]2C[C@@H]3CC[C@H]2C3)C(=O)N1CCc1cccc(C(F)(F)F)c1`, the values for the half-maximal inhibitory concentration (IC50) in test [1] and in test [2] were 2.1 µM and 76.6 µM, respectively.
The corresponding values for `C[C@@H]1[C@@H](C)CC[C@@H]1N1C(=O)CC(=O)N(CCc2cccc(Cl)c2)C1=O` are 3.09 µM and 13.2 µM.
The corresponding values for `CC(C)C(=O)O[C@H]1CCC[C@@H]1N1C(=O)CC(=O)N(CCc2cccc(Cl)c2)C1=O` are 13.7 µM and 12.9 µM.
Take `CC1(C)CCC(N2C(=O)CC(=O)N(CCc3cccc(Cl)c3)C2=O)C1` (configuration not stated): the IC50 in test [1] worked out at 5.6 µM; in test [2], 43 µM.
Take `CCOC(=O)[C@@H]1CCC[C@@H]1N1C(=O)CC(=O)N(CCc2cccc(Cl)c2)C1=O`: the IC50 in test [1] was determined as 12 µM; in test [2] it was 12.6 µM.
In the same order, the values of `CC1(C)[C@@H]2CC[C@@]1(C)[C@@H](N1C(=O)CC(=O)N(CCc3ccc(Cl)cc3)C1=O)C2` are more than 100 µM and more than 100 µM.
In the same order, the values of `O=C1CC(=O)N(C2CC3CCC2C3)C(=O)N1CCc1cc(Cl)cc(Cl)c1` (racemic) are 2.7 µM and 4.6 µM.
The corresponding values for `O=C1CC(=O)N(C2CCCC2)C(=O)N1Cc1cccc(Cl)c1` are 43 µM and 46.7 µM.
With `O=C1CC(=O)N([C@H]2C[C@H]3CC[C@@H]2C3)C(=O)N1CCc1ccc(Cl)cc1`, the IC50 was 2.1 µM in test [1] and 100 µM in test [2].
In the same order, the values of `O=C(O)[C@H]1CC[C@@H](N2C(=O)CC(=O)N(CCc3cccc(Cl)c3)C2=O)C1` are more than 100 µM and more than 100 µM.
For the molecule `CC(C)OC(=O)[C@H]1CC[C@@H](N2C(=O)CC(=O)N(CCc3cccc(Cl)c3)C2=O)C1`, the IC50 is 10.4 µM in test [1] and 8.5 µM in test [2].
The corresponding values for `C[C@H](C1CCCCC1)N1C(=O)CC(=O)N(CCc2cccc(Cl)c2)C1=O` are 9.7 µM and more than 100 µM.
Consider `O=C1CC(=O)N(C2CCCC2)C(=O)N1Cc1ccc(Cl)cc1`, for which the IC50 is 17.9 µM in test [1] and 51.7 µM in test [2].
In the same order, the values of `O=C1CC(=O)N(C2CCCC2)C(=O)N1CCc1ccc(-c2ccccc2)cc1` are 4.4 µM and 5.4 µM.
In the same order, the values of `CC1(C)[C@@H]2CC[C@@]1(C)[C@@H](N1C(=O)CC(=O)N(CCc3cccc(Cl)c3)C1=O)C2` are more than 100 µM and more than 100 µM.
As to `CC1CCC(N2C(=O)CC(=O)N(CCc3cccc(Cl)c3)C2=O)C1` (configuration not stated), the IC50 turned out to be 3.7 µM in test [1] and 38 µM in test [2].
The corresponding values for `O=C1CC(=O)N(C2CC3CCC2C3)C(=O)N1CCc1cccc(C(F)(F)F)c1` (racemic) are 2.4 µM and 100 µM.
The corresponding values for `CC(=O)OCC1(N2C(=O)CC(=O)N(CCc3cccc(Cl)c3)C2=O)CCCC1` are 39.3 µM and 29.1 µM.
The corresponding values for `C[C@@H]1CCC[C@@H]1N1C(=O)CC(=O)N(CCc2ccc(Cl)cc2)C1=O` are 3.1 µM and 5.1 µM.
As for `O=C1CC(=O)N(C2CCCC2)C(=O)N1CC1(c2ccc(Cl)cc2)CC1`, the half-maximal inhibitory concentration (IC50) in test [1] was 7.3 µM; in test [2], more than 100 µM.
`CC1(C)CCC[C@H]1N1C(=O)CC(=O)N(CCc2cccc(C(F)(F)F)c2)C1=O`: the IC50 came out at 2.7 µM in test [1] and 3.1 µM in test [2].
The corresponding values for `C[C@H](c1cccc2ccccc12)N1C(=O)CC(=O)N(C2CCCC2)C1=O` are 4.6 µM and 6.15 µM.
The corresponding values for `O=C(OCc1ccccc1)N1CC[C@H](N2C(=O)CC(=O)N(CCc3cccc(Cl)c3)C2=O)C1` are 50.3 µM and 33.9 µM.
In the same order, the values of `CCC1CCC(N2C(=O)CC(=O)N(CCc3ccc(Cl)cc3)C2=O)C1` (racemic) are 6.7 µM and 29 µM.
As to `COC(=O)[C@@H](Cc1ccccc1)N1C(=O)CC(=O)N(C2CCCC2)C1=O`, the IC50 in test [1] worked out at 55 µM; in test [2], 44.3 µM.
In the same order, the values of `CC(C)C(=O)OCC1(N2C(=O)CC(=O)N(CCc3cccc(Cl)c3)C2=O)CCCC1` are 11.9 µM and 10.6 µM.
The corresponding values for `O=C1CC(=O)N(C[C@H]2CCCO2)C(=O)N1CCc1ccc(Cl)cc1` are more than 100 µM and more than 100 µM.
The corresponding values for `O=C1CC(=O)N(C2CCc3ccccc32)C(=O)N1C1CCCC1` (configuration not stated) are 19.9 µM and 24.8 µM.
On to `CC1(C)[C@@H]2CC[C@H](CN3C(=O)CC(=O)N(CCc4ccc(Cl)cc4)C3=O)[C@H]1C2`, for which the IC50 in test [1] and in test [2] was more than 100 µM throughout.
For the molecule `CC(CN1C(=O)CC(=O)N(C2CC3CCC2C3)C1=O)c1ccc(Cl)cc1` (racemic), the IC50 in test [1] is 3.4 µM; in test [2], 8 µM.
`O=C1CC(=O)N(C2CCCC2)C(=O)N1CCc1cccc(Cl)c1`: the values for the IC50 in test [1] and in test [2] were 6.3 µM and more than 100 µM, respectively.
In the same order, the values of `C[C@H]1CCCC[C@H]1N1C(=O)CC(=O)N(CCc2cccc(Cl)c2)C1=O` are 3.7 µM and 3.7 µM.
With `CC1(C)[C@@H]2CC[C@H](CN3C(=O)CC(=O)N(CCc4cccc(Cl)c4)C3=O)[C@H]1C2`, the IC50 in test [1] is 40 µM; in test [2] it was 47 µM.
The corresponding values for `O=C1CC(=O)N([C@H]2C[C@H]3CC[C@@H]2C3)C(=O)N1CCc1cccc(C(F)(F)F)c1` are 3 µM and more than 100 µM.
On to `CO[C@H]1CCC[C@@H]1N1C(=O)CC(=O)N(CCc2cccc(Cl)c2)C1=O`, for which the IC50 in test [1] is 30.3 µM; in test [2], 34.6 µM.
The corresponding values for `C[C@@H]1[C@@H](N2C(=O)CC(=O)N(CCc3ccc(Cl)cc3)C2=O)C[C@H]2C[C@@H]1C2(C)C` are 22 µM and 28 µM.
The corresponding values for `C[C@H]1CCC[C@@H]1N1C(=O)CC(=O)N(CCc2ccc(Cl)cc2)C1=O` (racemic) are 7 µM and 23 µM.
The corresponding values for `CC(C)(CN1C(=O)CC(=O)N(C2CC3CCC2C3)C1=O)c1cccc(Cl)c1` (mixture of isomers) are 2.3 µM and 2.8 µM.
`CC1(C)CCC(N2C(=O)CC(=O)N(CCc3ccc(Cl)cc3)C2=O)C1` (configuration not stated): the IC50 in test [1] came to 3.7 µM; in test [2], 26 µM.
In the same order, the values of `O=C1CC(=O)N([C@H]2CCNC2)C(=O)N1CCc1cccc(Cl)c1` are more than 100 µM and more than 100 µM.
As to `CC1CCC(N2C(=O)CC(=O)N(CCc3ccc(Cl)cc3)C2=O)C1` (configuration not stated), the half-inhibitory concentration (IC50) came out at 9.8 µM in test [1] and 20.4 µM in test [2].
For the molecule `CC(Cc1ccc(Cl)cc1)N1C(=O)CC(=O)N(C2CC3CCC2C3)C1=O` (racemic), the IC50 was 3.6 µM in test [1] and 4.1 µM in test [2].
In the same order, the values of `CC(=O)O[C@H]1CCC[C@@H]1N1C(=O)CC(=O)N(CCc2cccc(Cl)c2)C1=O` are more than 100 µM and 48.1 µM.
In the same order, the values of `CC(CN1C(=O)CC(=O)N(C2CCCC2)C1=O)c1cccc(Cl)c1` (configuration not stated) are 4.2 µM and 20.7 µM.
The corresponding values for `C[C@@H](C1CCCCC1)N1C(=O)CC(=O)N(CCc2cccc(Cl)c2)C1=O` are 4.3 µM and more than 100 µM.
Turning to `O=C1CC(=O)N(C[C@H]2CCCO2)C(=O)N1CCc1cccc(Cl)c1`, the IC50 was more than 100 µM in test [1] and 41 µM in test [2].
As for `CCC(CC)N1C(=O)CC(=O)N(CCc2cccc(Cl)c2)C1=O`, the IC50 in test [1] was 11.7 µM; in test [2] it was 25.5 µM.
In the case of `CC(C)c1ccc(CCN2C(=O)CC(=O)N(C3CCCC3)C2=O)cc1`, the IC50 in test [1] amounted to 39 µM; in test [2], 57.6 µM.

These data come from ChEMBL document CHEMBL2380260, “Structure-activity relationship of N,N'-disubstituted pyrimidinetriones as Ca(V)1.3 calcium channel-selective antagonists for Parkinson's disease” (J Med Chem, 2013).
